Test results from ChEMBL document CHEMBL4689842, “EUbOPEN Chemogenomics Library wave 1” (2021).

System: HEK-293T
Assay: Multiplex assay against HEK293T;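 for Population Tubulin-Different-Phenotype (%): share of the cells with healthy nuclei that show this phenotype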
Assay type: toxicity, cell-based
Conditions: human
Method in brief: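 At seeding, live cells were stained with Hoechst33342, BioTracker Green Microtubule Cytoskeleton Dye, MitoTracker Red and Annexin V Alexa Fluor 680. After compound addition they were imaged on a CQ1 microscope at 37°C and 5% CO2, and CellPathfinder machine-learning gating sorted them into Hoechst high-intensity objects or normal cells, with normal cells further split into healthy, pyknosed or fragmented nuclei and pyknosed cells into mitotic or apoptotic. Tubulin, mitochondrial-mass and membrane-permeability phenotypes are given as per cents of cells with healthy nuclei.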

[1] = 12 h, 1 µM, compound concentration 1 uM, replicate 1
[2] = 12 h, 1 µM, compound concentration 1 uM, replicate 2
[3] = 12 h, 10 µM, compound concentration 10 uM, replicate 1
[4] = 12 h, 10 µM, compound concentration 10 uM, replicate 2
[5] = 24 h, 1 µM, compound concentration 1 uM, replicate 1
[6] = 24 h, 1 µM, compound concentration 1 uM, replicate 2
[7] = 24 h, 10 µM, compound concentration 10 uM, replicate 1
[8] = 24 h, 10 µM, compound concentration 10 uM, replicate 2

Cc1nc(-c2cn3c(n2)-c2ccc(-c4cnn(C(C)(C)C(N)=O)c4)cc2OCC3)n(C(C)C)n1 [TASELISIB]
Population Apoptotic (%) [1]: 21% | Population Fragmented Nuclei (%) [1]: 14% | Population Healthy Nuclei (%) [1]: 44% | Population Hoechst High Intensity Objects (%) [1]: 22% | Population Membrane Permeable-Phenotype (%) [1]: 4% | Population Mitochondria Different-Phenotype (%) [1]: 12% | Population Mitotic Cells (%) [1]: 78% | Population Normal (%) [1]: 77% | Population Pyknosed Nuclei (%) [1]: 41% | Population Tubulin-Different-Phenotype (%) [1]: 9% | Total Cell Count [1]: 548 | Population Apoptotic (%) [2]: 17% | Population Fragmented Nuclei (%) [2]: 2% | Population Healthy Nuclei (%) [2]: 80% | Population Hoechst High Intensity Objects (%) [2]: 7% | Population Membrane Permeable-Phenotype (%) [2]: 0% | Population Mitochondria Different-Phenotype (%) [2]: 28% | Population Mitotic Cells (%) [2]: 82% | Population Normal (%) [2]: 92% | Population Pyknosed Nuclei (%) [2]: 16% | Population Tubulin-Different-Phenotype (%) [2]: 13% | Total Cell Count [2]: 803 | Population Apoptotic (%) [3]: 17% | Population Fragmented Nuclei (%) [3]: 17% | Population Healthy Nuclei (%) [3]: 49% | Population Hoechst High Intensity Objects (%) [3]: 12% | Population Membrane Permeable-Phenotype (%) [3]: 3% | Population Mitochondria Different-Phenotype (%) [3]: 8% | Population Mitotic Cells (%) [3]: 82% | Population Normal (%) [3]: 87% | Population Pyknosed Nuclei (%) [3]: 32% | Population Tubulin-Different-Phenotype (%) [3]: 6% | Total Cell Count [3]: 507 | Population Apoptotic (%) [4]: 11% | Population Fragmented Nuclei (%) [4]: 8% | Population Healthy Nuclei (%) [4]: 86% | Population Hoechst High Intensity Objects (%) [4]: 3% | Population Membrane Permeable-Phenotype (%) [4]: 1% | Population Mitochondria Different-Phenotype (%) [4]: 11% | Population Mitotic Cells (%) [4]: 88% | Population Normal (%) [4]: 96% | Population Pyknosed Nuclei (%) [4]: 4% | Population Tubulin-Different-Phenotype (%) [4]: 10% | Total Cell Count [4]: 1692 | Population Apoptotic (%) [5]: 24% | Population Fragmented Nuclei (%) [5]: 16% | Population Healthy Nuclei (%) [5]: 53% | Population Hoechst High Intensity Objects (%) [5]: 17% | Population Membrane Permeable-Phenotype (%) [5]: 3% | Population Mitochondria Different-Phenotype (%) [5]: 15% | Population Mitotic Cells (%) [5]: 75% | Population Normal (%) [5]: 82% | Population Pyknosed Nuclei (%) [5]: 30% | Population Tubulin-Different-Phenotype (%) [5]: 18% | Total Cell Count [5]: 507 | Population Apoptotic (%) [6]: 20% | Population Fragmented Nuclei (%) [6]: 4% | Population Healthy Nuclei (%) [6]: 84% | Population Hoechst High Intensity Objects (%) [6]: 10% | Population Membrane Permeable-Phenotype (%) [6]: 1% | Population Mitochondria Different-Phenotype (%) [6]: 20% | Population Mitotic Cells (%) [6]: 79% | Population Normal (%) [6]: 89% | Population Pyknosed Nuclei (%) [6]: 11% | Population Tubulin-Different-Phenotype (%) [6]: 39% | Total Cell Count [6]: 810 | Population Apoptotic (%) [7]: 27% | Population Fragmented Nuclei (%) [7]: 13% | Population Healthy Nuclei (%) [7]: 66% | Population Hoechst High Intensity Objects (%) [7]: 8% | Population Membrane Permeable-Phenotype (%) [7]: 12% | Population Mitochondria Different-Phenotype (%) [7]: 5% | Population Mitotic Cells (%) [7]: 72% | Population Normal (%) [7]: 91% | Population Pyknosed Nuclei (%) [7]: 19% | Population Tubulin-Different-Phenotype (%) [7]: 11% | Total Cell Count [7]: 535 | Population Apoptotic (%) [8]: 3% | Population Fragmented Nuclei (%) [8]: 24% | Population Healthy Nuclei (%) [8]: 73% | Population Hoechst High Intensity Objects (%) [8]: 4% | Population Membrane Permeable-Phenotype (%) [8]: 7% | Population Mitochondria Different-Phenotype (%) [8]: 2% | Population Mitotic Cells (%) [8]: 96% | Population Normal (%) [8]: 95% | Population Pyknosed Nuclei (%) [8]: 1% | Population Tubulin-Different-Phenotype (%) [8]: 12% | Total Cell Count [8]: 2851
